According to ChEMBL document CHEMBL1141257, “Solanapyrone analogues from a Hawaiian fungicolous fungus” (J Nat Prod, 2007):
Values after ≈ are worked out from the molar mass of the structure shown. Active and inactive are the calls of the source. The rule behind the calls is not given here.

Experiments:
[1] = system: Staphylococcus aureus; assay: Antibacterial activity against Staphylococcus aureus ATCC 25923 at 50 ug/disk after 4 days; type: functional; settings: for zone of inhibition at 50 µg/disc: ATCC 25923, 96 h, read-out: IZ
In short: (§1)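 Standard agar disk diffusion assay with 50 μg loaded per disk. Zones were read after 4 days as clear zones of inhibition in mm. For S. aureus, the zone of reduced growth was also measured in mm.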

[2] = system: Candida albicans; assay: Antifungal activity against Candida albicans ATCC 14053; type: functional; in short: as §1
[3] = system: Aspergillus flavus; assay: Antifungal activity against Aspergillus flavus NRRL 6541 at 200 ug/disk after 4 days; type: functional; settings: NRRL 6541, 96 h, read-out: IZ
In short: (§2)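 Disk diffusion assay with 200 μg applied per disk; the diameter of the growth-inhibition zone was read in mm, and persistence of the zone was followed over 4 days.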

[4] = system: Staphylococcus aureus; assay: Antibacterial activity against Staphylococcus aureus ATCC 25923 assessed as zone of reduced growth at 50 ug/disk after 4 days; type: functional; settings: ATCC 25923, 96 h, read-out: IZ; in short: as §1
[5] = system: Fusarium verticillioides; assay: Antifungal activity against Fusarium verticillioides NRRL 25457 at 200 ug/disk after 4 days; type: functional; settings: NRRL 25457, 96 h, read-out: IZ; in short: as §2
[6] = system: Aspergillus flavus; assay: Antifungal activity against Aspergillus flavus NRRL 6541; type: functional, organism-based
In short: (§3)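 Disk diffusion assay against the fungus with 200 μg of compound per disk; zones of inhibition were read and followed over 4 days. A further evaluation reported MIC and IC50 values, with the antifungal standard run under the same protocols.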

[7] = system: Fusarium verticillioides; assay: Antifungal activity against Fusarium verticillioides NRRL 25457; type: functional, organism-based; in short: as §3
[8] = system: Escherichia coli; assay: […] activity against Escherichia coli ATCC 25922; type: functional, organism-based; in short: as §1
[9] = system: Candida albicans; assay: Antifungal activity against Candida albicans ATCC 14053 at 50 ug/disk; type: functional; settings: read-out: IZ; in short: as §1

Compound: C[C@H]1CCC[C@@H]2C=C[C@H](C)[C@@](C)(C3=CC(=O)/C(=C\NCCO)C(=O)O3)[C@H]12 [SOLANAPYRONE K]
- zone of inhibition at 50 µg/disc [1]: 9 mm
- inhibition zone (IZ) [2]: 13 mm

Compound: COc1cc([C@@]2(C)[C@@H]3[C@@H](C)CCC[C@@H]3C=C[C@@H]2C)oc(=O)c1C=O [SOLANAPYRONE J]
- zone of inhibition at 200 µg/disc [3]: 30 mm
- zone of inhibition at 50 µg/disc [4]: 21 mm
- zone of inhibition at 50 µg/disc [1]: 17 mm
- inhibition zone (IZ) [2]: 19 mm
- zone of inhibition at 200 µg/disc [5]: 30 mm
- MIC ([6]; Aspergillus flavus, NRRL 6541): 20 µg/mL (≈ 60.5 µM)
- IC50 ([6]; Aspergillus flavus, NRRL 6541, read-out: IC50): 8.6 µg/mL (≈ 26 µM)
- MIC ([7]; Fusarium verticillioides, NRRL 25457): 24 µg/mL (≈ 72.6 µM)
- IC50 ([7]; Fusarium verticillioides, NRRL 25457, read-out: IC50): 15 µg/mL (≈ 45.4 µM)

Compound: COc1cc([C@@]2(C)[C@H]3[C@H](C=C[C@H]2C)CCC[C@@H]3C)oc(=O)c1CO
- Activity [1]: inactive
- Activity [2]: inactive
- Activity [8]: inactive

Compound: NYSTATIN [listing 1 of 2 here]
- MIC [6]: 10 µg/mL
- MIC [7]: 10 µg/mL

Compound: CCCCC[C@@H](O)[C@H]1C(=O)O[C@H](C)[C@@H](O)/C=C/C=C/C=C/C=C/C=C(\C)[C@@H](O)C[C@H](O)C[C@H](O)C[C@H](O)C[C@H](O)C[C@H](O)C[C@@H]1O [FILIPIN]
- zone of inhibition at 50 µg/disc [9]: 23 mm

Compound: NYSTATIN [listing 2 of 2 here]
- IC50 [6]: 5 µg/mL
- IC50 [7]: 3 µg/mL

Compound: C[C@H]1CCC[C@@H]2C=C[C@H](C)[C@@](C)(C3=CC(=O)/C(=C/N)C(=O)O3)[C@H]12
- Activity [1]: inactive
- Activity [2]: inactive
- Activity [8]: inactive
